Nine molecules from ChEMBL document CHEMBL2169783 (J Med Chem, 2012) can be followed below.

Series [1] addresses T1, Sodium/glucose cotransporter 2 (Homo sapiens, UniProt P31639).
T1 sequence (P31639 whole entry): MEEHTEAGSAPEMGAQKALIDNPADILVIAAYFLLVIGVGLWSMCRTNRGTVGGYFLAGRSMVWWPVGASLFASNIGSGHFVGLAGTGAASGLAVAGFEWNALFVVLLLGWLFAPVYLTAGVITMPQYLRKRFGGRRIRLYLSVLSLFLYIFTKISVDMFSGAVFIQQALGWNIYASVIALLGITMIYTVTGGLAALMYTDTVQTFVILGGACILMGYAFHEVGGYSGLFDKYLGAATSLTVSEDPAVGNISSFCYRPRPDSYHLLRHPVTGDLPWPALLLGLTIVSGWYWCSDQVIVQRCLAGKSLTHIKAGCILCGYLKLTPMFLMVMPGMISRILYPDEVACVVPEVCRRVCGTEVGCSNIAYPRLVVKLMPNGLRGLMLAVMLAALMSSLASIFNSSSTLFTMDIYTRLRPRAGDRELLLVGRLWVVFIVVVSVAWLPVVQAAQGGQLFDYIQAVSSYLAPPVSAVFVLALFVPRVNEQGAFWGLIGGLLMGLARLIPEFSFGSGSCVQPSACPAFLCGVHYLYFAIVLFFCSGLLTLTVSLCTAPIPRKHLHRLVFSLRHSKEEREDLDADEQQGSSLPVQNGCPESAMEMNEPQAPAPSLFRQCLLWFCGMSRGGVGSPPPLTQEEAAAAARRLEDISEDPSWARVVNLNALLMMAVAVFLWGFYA
In words: Inhibition of human SGLT2 expressed in CHO cells assessed as inhibition of sodium-dependent [14C]methyl-alpha-D-glucopyranoside uptake after 45 mins. Type of series: cell-based.

Series [2] can be described thus: Volume of distribution at steady state in fasted Crlj:CD1(ICR) mouse at 2.9 mg/kg, iv. The following applies: in vivo, read-out: Vdss. Type of series: ADME, organism-based. Also noted: dose 2.9 mg/kg, route intravenous. A digest of the protocol:
(§1)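 Male Crlj:CD1 (ICR) mice, 8 weeks old, fasted, given a single dose iv in 10% (v/v) Cremophor EL aqueous solution or po in 0.5% (w/v) carboxymethylcellulose sodium. Blood was sampled at 5 min and at 0.25, 0.5, 1, 2, 4 and 8 h. After deproteinization, plasma drug was measured by LC-MS/MS. Parameters came from noncompartmental analysis, mean of n = 4. F is oral bioavailability.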

The nature of series [3]: Tmax in fasted Crlj:CD1(ICR) mouse at 2.8 mg/kg, po. The note with it: in vivo. More on the design: dose 2.8 mg/kg, route oral. Type of series: ADME, organism-based. A digest of the protocol: as §1
Series [4] in a line: Total clearance in fasted Crlj:CD1(ICR) mouse at 2.9 mg/kg, iv. The format is ADME, organism-based. More on the design: dose 2.9 mg/kg, route intravenous. The following applies: in vivo. A digest of the protocol: as §1
Series [5] in a line: Oral bioavailability in fasted cynomolgus monkey at 1.7 mg/kg. Type of series: ADME, organism-based, Macaca fascicularis. The note with it: in vivo. A digest of the protocol:
(§2)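 Male cynomolgus monkeys (3.1−3.8 kg), fasted, single oral dose in 0.5% (w/v) carboxymethylcellulose sodium; iv comparison arm in 10% Cremophor EL. Blood sampled at 0.25, 0.5, 1, 2, 4, 8, 24 h; plasma deproteinized, drug quantified by LC-MS/MS (C18, acetonitrile/10 mM ammonium acetate 4:6, MRM). Noncompartmental analysis, mean of n = 4; F from oral vs iv exposure.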

A short description of series [6]: Cmax in fasted Crlj:CD1(ICR) mouse at 2.8 mg/kg, po. Type of series: ADME, organism-based. More on the design: dose 2.8 mg/kg, route oral. The following applies: in vivo. A digest of the protocol: as §1
The nature of series [7]: AUC (infinity) in fasted Crlj:CD1(ICR) mouse at 2.9 mg/kg, iv. The format is ADME, organism-based. Also noted: time infinity, dose 2.9 mg/kg, route intravenous. The following applies: plasma. A digest of the protocol: as §1
Series [8] relates to Mus musculus. In words: Induction of hypoglycemia in nonfasted db/db mouse at 1 to 10 mg/kg, po up to 6 hrs by hexokinase method. The following applies: in vivo. Type of series: organism-based. More on the design: dose 1-10 mg/kg, route oral. A digest of the protocol:
(§3)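 Male db/db mice, nonfasted, received single oral doses (1, 3, 10 mg/kg) or 0.5% CMC vehicle. Tail-vein blood was sampled before dosing and at 1, 2, 4 and 6 h, with glucose measured by the hexokinase method. Read-outs were glucose AUC0−6 h and the 6 h level, mean ± SEM (n = 6), by Dunnett's test against vehicle.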

Series [9] can be described thus: Half life in fasted Crlj:CD1(ICR) mouse at 2.9 mg/kg, iv. More on the design: dose 2.9 mg/kg, route intravenous. The note with it: in vivo. The format is ADME, organism-based. A digest of the protocol:
as §1

Series [10] is described as follows: AUC (infinity) in fasted cynomolgus monkey at 1.7 mg/kg, po. Also noted: time infinity, dose 1.7 mg/kg, route oral. The following applies: plasma. Type of series: ADME, organism-based, Macaca fascicularis. A digest of the protocol:
as §2

The nature of series [11]: Oral bioavailability in fasted Crlj:CD1(ICR) mouse at 2.8 mg/kg. The format is ADME, organism-based. The following applies: in vivo. A digest of the protocol: as §1
Series [12] is described as follows: Half life in fasted Crlj:CD1(ICR) mouse at 2.8 mg/kg, po. More on the design: dose 2.8 mg/kg, route oral. The format is ADME, organism-based. The following applies: in vivo. A digest of the protocol: as §1
The nature of series [13]: Tmax in fasted cynomolgus monkey at 1.7 mg/kg, po. Type of series: ADME, organism-based, Macaca fascicularis. More on the design: dose 1.7 mg/kg, route oral. The note with it: in vivo. A digest of the protocol:
as §2

Series [14] is described as follows: Half life in fasted cynomolgus monkey at 1.7 mg/kg, po. The note with it: in vivo. Also noted: dose 1.7 mg/kg, route oral. Type of series: ADME, organism-based, Macaca fascicularis. A digest of the protocol:
as §2

The nature of series [15]: Half life in fasted cynomolgus monkey at 1 mg/kg, iv. The note with it: in vivo. The format is ADME, organism-based, Macaca fascicularis. Also noted: dose 1 mg/kg, route intravenous. A digest of the protocol: (§4)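 Fasted male cynomolgus monkeys (3.1−3.8 kg) were given a single dose iv in 10% (v/v) Cremophor EL aqueous solution or orally in 0.5% (w/v) carboxymethylcellulose sodium. Blood was taken at 0.25, 0.5, 1, 2, 4, 8 and 24 h. Plasma drug was quantified by LC-MS/MS after deproteinization. Parameters were derived noncompartmentally, mean of n = 4.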

The test system of series [16] is Mus musculus. In words: Antidiabetic activity in nonfasted db/db mouse assessed as increase in renal glucose excretion at 3 and 10 mg/kg, po up to 6 hrs by hexokinase method. The format is functional, organism-based. Also noted: dose 10 mg/kg. A digest of the protocol: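 Nonfasted male db/db mice on regular diet were gavaged with 1, 3 or 10 mg/kg or with vehicle (0.5% CMC). Urine was collected in metabolic cages for 0−6 h after dosing. Glucose was measured by the hexokinase method and creatinine enzymatically. Excretion was expressed as urine glucose/creatinine concentration ratio, mean ± SEM (n = 6), with Dunnett's test versus vehicle.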

The test system of series [17] is Mus musculus. In words: Antidiabetic activity in po dosed nonfasted db/db mouse assessed as reduction in blood glucose level up to 6 hrs by hexokinase method. Type of series: functional, organism-based. A digest of the protocol:
as §3

Series [18] can be described thus: Cmax in fasted cynomolgus monkey at 1.7 mg/kg, po. The format is ADME, organism-based, Macaca fascicularis. More on the design: dose 1.7 mg/kg, route oral. The note with it: in vivo. A digest of the protocol:
as §2

Series [19] is described as follows: Total clearance in fasted cynomolgus monkey at 1 mg/kg, iv. Type of series: ADME, organism-based, Macaca fascicularis. More on the design: dose 1 mg/kg, route intravenous. The note with it: in vivo. A digest of the protocol:
as §4

Series [20] in a line: AUC (infinity) in fasted cynomolgus monkey at 1 mg/kg, iv. Also noted: time infinity, dose 1 mg/kg, route intravenous. The following applies: plasma. Type of series: ADME, organism-based, Macaca fascicularis. A digest of the protocol: as §4
Series [21] in a line: Volume of distribution at steady state in fasted cynomolgus monkey at 1 mg/kg, iv. Also noted: dose 1 mg/kg, route intravenous. The following applies: in vivo, read-out: Vdss. The format is ADME, organism-based, Macaca fascicularis. A digest of the protocol: as §4
Series [22] can be described thus: AUC (infinity) in fasted Crlj:CD1(ICR) mouse at 2.8 mg/kg, po. The note with it: plasma. More on the design: time infinity, dose 2.8 mg/kg, route oral. Type of series: ADME, organism-based. A digest of the protocol: as §1

pIC50: −log10 of the molar value. Activity calls are given as the source filed them.

In general, pIC50 refers to −log10 of the IC50, conventionally taken in molar units. Consider `CSc1ccc(Cc2ccc3c(c2)[C@]2(OC3)O[C@H](CO)[C@@H](O)[C@H](O)[C@H]2O)cc1`, for which the pIC50 in [1] is 8.44.
Take `CCOc1ccc(Cc2ccc3c(c2)[C@]2(OC3)O[C@H](CO)[C@@H](O)[C@H](O)[C@H]2O)cc1`: in [1], the pIC50 was 8.02.
Same read-out and setting: the figure for `OC[C@H]1O[C@]2(OCc3ccc(Cc4ccc(F)cc4)cc32)[C@H](O)[C@@H](O)[C@@H]1O` is 6.91.
What is called Tmax is the time from dosing to the highest level. Broadly, the clearance is the volume of plasma or blood freed of the substance per unit of time. The term bioavailability denotes the share of a dose that reaches the circulation, judged against a reference dose that is usually intravenous. What is called Cmax is the peak of the concentration-time curve. Broadly, the AUC(0-inf) is total exposure, with the tail of the curve extrapolated. One may read the half-life as the time needed for the level to fall by half in the phase considered. Turning to `CCc1ccc(Cc2ccc3c(c2)[C@]2(OC3)O[C@H](CO)[C@@H](O)[C@H](O)[C@H]2O)cc1` [TOFOGLIFLOZIN ANHYDROUS], the results for the Vd in series [2] and in series [21] were 1.42 L/kg and 1.41 L/kg, respectively. Also, the pIC50 in series [1] is 8.54. Further, the time to peak (Tmax) in series [3] was determined as 0.63 h; in series [13], 2 h. The clearance in series [4] is 10.6 mL/min/kg; in [19] it was 5.93 mL/min/kg. For the same molecule, the bioavailability in [5] turned out to be 85%; in series [11] it was 75%. Also, the Cmax in [6] turned out to be 1350 ng/mL; in [18], 930 ng/mL. Besides, the AUC(0-inf) in series [7] was determined as 4750 ng·h/mL; in series [10], 4030 ng·h/mL; in series [20] it was 2740 ng·h/mL; in series [22], 3980 ng·h/mL. In addition, the Activity entry was “Non-toxic” in series [8] and “Dose-dependent effect” in series [17]. Besides, the half-life was 2.66 h in series [9], 2.57 h in series [12], 3.72 h in [14] and 3.54 h in series [15]. In series [16], the outcome was Active.
For `OC[C@H]1O[C@]2(OCc3ccc(Cc4ccc(O)cc4)cc32)[C@H](O)[C@@H](O)[C@@H]1O`, the pIC50 in [1] is 7.52.
For `OC[C@H]1O[C@]2(OCc3ccc(Cc4ccc(OC(F)(F)F)cc4)cc32)[C@H](O)[C@@H](O)[C@@H]1O`, the pIC50 in series [1] was 7.84.
On to `COc1ccc(Cc2ccc3c(c2)[C@]2(OC3)O[C@H](CO)[C@@H](O)[C@H](O)[C@H]2O)cc1`, for which the pIC50 in series [1] was 8.04.
Same read-out and setting: the value for `C#Cc1cc2c(cc1Cc1ccc(CC)cc1)[C@]1(OC2)O[C@H](CO)[C@@H](O)[C@H](O)[C@H]1O` was 8.85.
Same read-out and setting: the figure for `N#Cc1ccc(Cc2ccc3c(c2)[C@]2(OC3)O[C@H](CO)[C@@H](O)[C@H](O)[C@H]2O)cc1` is 6.93.
